Substitutions are numbered along the chain they refer to.
What was measured:
[1] = system: neurons from Kcnt1^L/L mice; details: brain slices, 10 μM; cited from earlier work
[2] = system: GABAA Cl– channels; details: binding displacement assay; cited from earlier work
[3] = molecular target: Maxi-K (Slo1 α1/β3) (Homo sapiens, UniProt Q12791); assay: Tl+ flux assay in HEK-293 cells expressing Maxi-K; type: cell-based; details: CRC
[4] = molecular target: T1, WT human SLACK (Homo sapiens, UniProt Q5JUK3); assay: Tl+ flux assay in HEK-293 cells stably expressing WT human SLACK; type: cell-based; details: CRC; IC50 for compounds of mode Inh (also cells printed Inactive)
T1 sequence (Q5JUK3 1-1235 isoform Q5JUK3-3): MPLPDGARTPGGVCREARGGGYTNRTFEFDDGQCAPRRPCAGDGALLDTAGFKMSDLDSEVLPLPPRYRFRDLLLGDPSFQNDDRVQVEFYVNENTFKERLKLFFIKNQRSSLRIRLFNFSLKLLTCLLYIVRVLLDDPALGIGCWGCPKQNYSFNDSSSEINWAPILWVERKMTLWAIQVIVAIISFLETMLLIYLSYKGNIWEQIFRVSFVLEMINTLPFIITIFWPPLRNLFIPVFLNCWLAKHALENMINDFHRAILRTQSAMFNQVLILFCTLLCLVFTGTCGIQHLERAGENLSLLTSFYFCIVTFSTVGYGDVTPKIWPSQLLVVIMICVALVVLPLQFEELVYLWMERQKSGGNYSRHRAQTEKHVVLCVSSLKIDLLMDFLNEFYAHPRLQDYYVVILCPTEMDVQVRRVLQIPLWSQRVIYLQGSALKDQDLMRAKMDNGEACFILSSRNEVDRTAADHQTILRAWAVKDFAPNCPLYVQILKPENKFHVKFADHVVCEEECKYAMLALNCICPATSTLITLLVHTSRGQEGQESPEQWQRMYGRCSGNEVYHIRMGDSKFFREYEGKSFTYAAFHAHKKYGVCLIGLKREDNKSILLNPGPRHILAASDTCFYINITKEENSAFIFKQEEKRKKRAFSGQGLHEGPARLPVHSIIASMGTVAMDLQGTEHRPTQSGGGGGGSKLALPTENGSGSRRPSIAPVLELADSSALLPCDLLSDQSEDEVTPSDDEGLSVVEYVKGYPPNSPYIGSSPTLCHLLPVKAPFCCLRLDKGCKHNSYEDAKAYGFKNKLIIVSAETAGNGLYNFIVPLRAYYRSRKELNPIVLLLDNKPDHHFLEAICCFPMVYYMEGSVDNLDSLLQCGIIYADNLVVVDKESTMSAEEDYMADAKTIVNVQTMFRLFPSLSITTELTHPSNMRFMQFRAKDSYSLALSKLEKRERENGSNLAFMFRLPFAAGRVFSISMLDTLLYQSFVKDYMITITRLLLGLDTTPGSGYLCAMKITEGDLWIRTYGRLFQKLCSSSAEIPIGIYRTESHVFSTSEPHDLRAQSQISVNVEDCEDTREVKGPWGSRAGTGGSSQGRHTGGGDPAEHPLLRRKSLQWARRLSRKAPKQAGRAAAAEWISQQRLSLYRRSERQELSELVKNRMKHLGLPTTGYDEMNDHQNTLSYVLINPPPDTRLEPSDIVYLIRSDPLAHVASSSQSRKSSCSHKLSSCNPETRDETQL
Method in brief: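 Stably transfected HEK-293 cells expressing wild-type human SLACK; thallium flux read-out. IC50 or EC50 taken from concentration-response curves, and each compound classed as inhibitor, activator or not active. Efficacy is the response amplitude at 30 μM test compound, as a percentage of the maximum response to a reference SLACK inhibitor (for inhibitors) or loxapine (for activators).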

[5] = molecular target: T1, WT human SLACK; assay: Whole-cell voltage-clamp electrophysiology, automated patch clamp; type: cell-based; details: CRC, CHO cells expressing WT SLACK
Method in brief: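 CHO cells stably expressing wild-type human SLACK. Currents recorded in whole-cell voltage-clamp mode on an automated patch clamp platform. IC50 derived from concentration-response data for a selected subset of analogs.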

[6] = molecular target: T2, human A934T SLACK (Homo sapiens, UniProt Q5JUK3, A915T); assay: Tl+ flux assay in HEK-293 cells expressing A934T SLACK; type: cell-based; details: CRC
T2 sequence (Q5JUK3 1-1235 isoform Q5JUK3-3 A934T): T1 sequence (Q5JUK3 1-1235 isoform Q5JUK3-3) with A934T

[7] = Metabolic stability in mouse liver microsomes; type: in vitro ADME; details: multiple time points
[8] = molecular target: hERG (Homo sapiens, UniProt Q12809); assay: Tl+ flux assay in HEK-293 stably expressing hERG; type: cell-based; details: 10 μM concentration
hERG, sequence (Q12809 whole entry): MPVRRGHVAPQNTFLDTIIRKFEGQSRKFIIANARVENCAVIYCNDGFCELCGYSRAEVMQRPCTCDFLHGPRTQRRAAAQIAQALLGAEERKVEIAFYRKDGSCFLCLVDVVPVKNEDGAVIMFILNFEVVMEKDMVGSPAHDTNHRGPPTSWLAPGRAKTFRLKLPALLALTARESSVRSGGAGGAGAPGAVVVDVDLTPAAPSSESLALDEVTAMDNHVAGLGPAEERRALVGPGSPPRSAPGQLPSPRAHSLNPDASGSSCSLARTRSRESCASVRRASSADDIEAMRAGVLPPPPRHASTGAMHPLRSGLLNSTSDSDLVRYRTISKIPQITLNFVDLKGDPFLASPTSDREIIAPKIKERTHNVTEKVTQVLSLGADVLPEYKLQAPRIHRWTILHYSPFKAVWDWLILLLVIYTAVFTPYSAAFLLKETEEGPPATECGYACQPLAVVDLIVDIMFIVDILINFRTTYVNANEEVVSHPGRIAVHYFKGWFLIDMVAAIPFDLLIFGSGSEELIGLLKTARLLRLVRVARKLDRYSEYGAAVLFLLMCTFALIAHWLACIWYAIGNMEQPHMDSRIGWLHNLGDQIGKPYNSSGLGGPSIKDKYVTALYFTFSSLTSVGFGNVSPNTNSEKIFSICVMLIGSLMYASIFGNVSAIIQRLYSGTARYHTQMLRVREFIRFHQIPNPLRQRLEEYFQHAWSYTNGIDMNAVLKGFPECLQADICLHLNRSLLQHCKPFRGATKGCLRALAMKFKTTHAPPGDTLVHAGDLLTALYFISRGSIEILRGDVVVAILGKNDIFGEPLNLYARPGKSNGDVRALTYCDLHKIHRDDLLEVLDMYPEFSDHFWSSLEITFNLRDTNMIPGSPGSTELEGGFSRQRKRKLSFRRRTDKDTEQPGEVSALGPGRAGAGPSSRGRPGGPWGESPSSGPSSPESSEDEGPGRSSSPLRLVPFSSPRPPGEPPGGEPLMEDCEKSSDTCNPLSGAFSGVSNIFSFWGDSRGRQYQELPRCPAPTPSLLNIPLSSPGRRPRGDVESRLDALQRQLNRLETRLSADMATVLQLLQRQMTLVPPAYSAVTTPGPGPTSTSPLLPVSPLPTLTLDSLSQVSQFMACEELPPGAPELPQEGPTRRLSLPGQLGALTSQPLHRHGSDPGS

Maxi-K (Slo1 α1/β3), sequence (Q12791 whole entry, species assumed): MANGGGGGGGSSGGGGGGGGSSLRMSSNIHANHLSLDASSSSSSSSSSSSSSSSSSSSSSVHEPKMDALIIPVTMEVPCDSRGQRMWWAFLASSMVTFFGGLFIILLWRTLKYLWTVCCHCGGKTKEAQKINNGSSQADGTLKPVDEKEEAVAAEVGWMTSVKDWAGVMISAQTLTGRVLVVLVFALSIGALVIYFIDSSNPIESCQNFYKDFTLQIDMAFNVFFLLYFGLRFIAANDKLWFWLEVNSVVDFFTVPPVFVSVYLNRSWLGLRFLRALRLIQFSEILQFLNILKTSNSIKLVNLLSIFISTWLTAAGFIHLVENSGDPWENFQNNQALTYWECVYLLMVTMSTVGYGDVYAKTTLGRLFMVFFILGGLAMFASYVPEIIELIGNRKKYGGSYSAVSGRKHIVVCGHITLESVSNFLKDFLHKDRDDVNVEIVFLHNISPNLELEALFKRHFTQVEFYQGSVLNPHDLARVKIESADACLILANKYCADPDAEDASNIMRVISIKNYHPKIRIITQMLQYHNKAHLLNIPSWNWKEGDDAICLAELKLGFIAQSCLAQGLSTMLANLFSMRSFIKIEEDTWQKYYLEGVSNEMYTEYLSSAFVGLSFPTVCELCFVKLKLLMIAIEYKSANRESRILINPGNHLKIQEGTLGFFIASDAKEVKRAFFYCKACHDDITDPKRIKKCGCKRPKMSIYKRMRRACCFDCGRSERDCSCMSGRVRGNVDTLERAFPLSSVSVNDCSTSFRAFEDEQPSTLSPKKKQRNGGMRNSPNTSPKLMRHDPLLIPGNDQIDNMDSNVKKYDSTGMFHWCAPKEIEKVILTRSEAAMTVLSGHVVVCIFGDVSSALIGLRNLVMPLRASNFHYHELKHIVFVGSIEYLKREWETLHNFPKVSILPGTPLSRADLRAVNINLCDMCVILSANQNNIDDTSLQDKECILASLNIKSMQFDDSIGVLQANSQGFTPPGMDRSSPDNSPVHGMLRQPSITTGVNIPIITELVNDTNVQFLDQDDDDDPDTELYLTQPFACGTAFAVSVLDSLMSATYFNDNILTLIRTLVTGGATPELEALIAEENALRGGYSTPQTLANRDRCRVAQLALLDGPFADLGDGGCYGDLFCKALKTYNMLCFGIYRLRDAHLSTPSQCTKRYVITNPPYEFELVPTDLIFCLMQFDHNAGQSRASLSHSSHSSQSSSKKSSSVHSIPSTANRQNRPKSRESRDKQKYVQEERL
Maxi-K (Slo1 α1/β3), sequence (Q9NPA1 whole entry partner, species assumed): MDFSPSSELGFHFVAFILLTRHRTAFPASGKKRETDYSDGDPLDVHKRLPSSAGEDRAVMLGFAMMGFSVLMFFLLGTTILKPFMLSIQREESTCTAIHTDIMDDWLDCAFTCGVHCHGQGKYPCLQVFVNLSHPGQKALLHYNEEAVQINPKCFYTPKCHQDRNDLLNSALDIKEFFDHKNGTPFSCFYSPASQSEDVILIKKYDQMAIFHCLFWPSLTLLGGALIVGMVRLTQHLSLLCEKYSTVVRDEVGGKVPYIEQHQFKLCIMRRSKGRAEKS

Row | Compound | Maxi-K (Slo1 α1/β3) IC50 [3] | IC50 / EC50 [4] | IC50 (whole-cell EP) [5] | A934T IC50 [6] | predicted hepatic clearance (CLHEP) [7] | firing in neurons [1] | displacement at GABAA Cl– channels [2] | hERG activity [8]
1 | C[C@H](NC(=O)c1cc(C(F)(F)F)nn1C)c1nc(-c2ccnc(C(F)(F)F)c2)no1 [Compound 3] |  |  |  |  |  | significant reduction in the firing | 74% | 
2 | CCOc1ccccc1S(=O)(=O)N1CC(c2nc(-c3ccsc3)no2)C1 [Compound 5, 5-(1-((2-Ethoxyphenyl)sulfonyl)azetidin-3-yl)-3-(thiophen-3-yl)-1,2,4-oxadiazole] | inactive | 2.1 µM | submicromolar potency |  |  |  |  | 
3 | CCOc1ccccc1S(=O)(=O)N1CC(c2nc(-c3ccc(F)cc3Cl)no2)C1 [Compound 58, 3-(2-Chloro-4-fluorophenyl)-5-(1-((2-ethoxyphenyl)sulfonyl)azetidin-3-yl)-1,2,4-oxadiazole] | inactive | 2.1 µM | submicromolar potency |  |  |  |  | 
4 | CCOc1ccccc1S(=O)(=O)N1CC(c2nc(-c3ccc(F)s3)no2)C1 [Compound 60, 5-(1-((2-Ethoxyphenyl)sulfonyl)azetidin-3-yl)-3-(5-fluorothiophen-2-yl)-1,2,4-oxadiazole] | inactive | 4.8 µM | submicromolar potency | submicromolar potency |  |  |  | 
5 | [2H]C([2H])([2H])C([2H])([2H])Oc1ccccc1S(=O)(=O)N1CC(c2nc(-c3ccc(F)cc3)no2)C1 [Compound 109, 5-(1-((2-(Ethoxy-d5)phenyl)sulfonyl)azetidin-3-yl)-3-(4-fluorophenyl)-1,2,4-oxadiazole] | inactive | 5.4 µM |  |  |  |  |  | 
6 | O=S(=O)(c1ccccc1OCC(F)(F)F)N1CC(c2nc(-c3ccc(F)cc3)no2)C1 [Compound 113, 3-(4-Fluorophenyl)-5-(1-((2-(2,2,2-trifluoroethoxy)phenyl)sulfonyl)azetidin-3-yl)-1,2,4-oxadiazole] | inactive | 8.8 µM |  |  |  |  |  | 

The next lines start with results.

Row | Maxi-K (Slo1 α1/β3) IC50 [3] | IC50 / EC50 [4] | IC50 (whole-cell EP) [5] | A934T IC50 [6] | predicted hepatic clearance (CLHEP) [7] | Compound | firing in neurons [1] | displacement at GABAA Cl– channels [2] | hERG activity [8]
7 | inactive | 8.7 µM |  |  |  | O=S(=O)(c1cccc2c1OCCC2)N1CC(c2nc(-c3ccc(F)cc3)no2)C1 [Compound 119, 5-(1-(chroman-8-ylsulfonyl)azetidin-3-yl)-3-(4-fluorophenyl)-1,2,4-oxadiazole] |  |  | 
8 | inactive | 7.4 µM |  |  | 75 mL/min/kg | O=S(=O)(c1cccc2cccnc12)N1CC(c2nc(-c3ccc(F)cc3)no2)C1 [Compound 121, 3-(4-Fluorophenyl)-5-(1-(quinolin-8-ylsulfonyl)azetidin-3-yl)-1,2,4-oxadiazole] |  |  | 
9 | inactive | 1.1 µM | submicromolar potency | submicromolar potency |  | Cc1ccc2cccc(S(=O)(=O)N3CC(c4nc(-c5ccc(F)cc5)no4)C3)c2n1 [Compound 122, 3-(4-Fluorophenyl)-5-(1-((2-methylquinolin-8-yl)sulfonyl)azetidin-3-yl)-1,2,4-oxadiazole] |  |  | inactive

Source: article PMC10842602 (Bioorganic & medicinal chemistry, 2023)
